Activity calls are given as the source filed them. The rule behind the calls is not given here.
Columns and labels:
MDA-MB-231 [1] = assay: Effect on microtubule depolymerization in human MDA-MB-231 cells assessed as disorganized microtubule cytoskeleton at 3.6 uM after 2 hrs relative to control; format: functional, cell-based
Summary of the method: (§1)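 MDA-MB-231/ATCC cells grown on glass coverslips (1 × 10⁴ cells) for 24 h, then exposed to 3.6, 9, 18, 27 or 36 µM at 37 °C for 2 h. Fixed in 4% paraformaldehyde, permeabilized with Triton X-100, and immunostained for α-tubulin and ninein with DAPI counterstain. Interphase microtubule networks compared with untreated cells by confocal microscopy.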

MDA-MB-231 [2] = assay: Effect on microtubule depolymerization in human MDA-MB-231 cells at 27 uM after 2 hrs; format: functional, cell-based; summary of the method: as §1
MDA-MB-231 [3] = assay: Effect on microtubule depolymerization in human MDA-MB-231 cells at 36 uM after 2 hrs; format: functional, cell-based; summary of the method: as §1
[4] = Inhibition of bovine tubulin polymerization; design: species or system Bos taurus
Summary of the method: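 Purified bovine tubulin incubated at 37 °C in buffer containing 20% glycerol and 1 mM GTP, with test compound at 3.6–36 µM. Polymerization followed kinetically by the increase in fluorescence. Colchicine and paclitaxel served as controls.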

K562 [5] = assay: (§2) Cytotoxicity against human K562 cells; format: functional
Summary of the method: (§3)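 Tested in the NCI in vitro antitumor screening protocol across a tumor cell line panel. GI₅₀ is the concentration producing a 50% reduction in cell growth.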

SR = assay: Cytotoxicity against human SR cells; format: functional; summary of the method: as §3
NCI-H23 = assay: Cytotoxicity against human NCI-H23 cells; format: functional; summary of the method: as §3
NCI-H522 = assay: Cytotoxicity against human NCI-H522 cells; format: functional; summary of the method: as §3
COLO 205 = assay: Cytotoxicity against human COLO205 cells; format: functional; summary of the method: as §3
KM12 = assay: Cytotoxicity against human KM12 cells; format: functional; summary of the method: as §3
SW-620 = assay: Cytotoxicity against human SW620 cells; format: functional; summary of the method: as §3
SF-268 = assay: Cytotoxicity against human SF268 cells; format: functional; summary of the method: as §3
SF-295 = assay: Cytotoxicity against human SF295 cells; format: functional; summary of the method: as §3
SK-MEL-28 = assay: Cytotoxicity against human SK-MEL28 cells; format: functional
Summary of the method: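 Tested in the NCI in vitro antitumor screening protocol against human tumour cell lines.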

UACC-257 = assay: Cytotoxicity against human UACC257 cells; format: functional; summary of the method: as §3
SK-OV-3 = assay: Cytotoxicity against human SK-OV3 cells; format: functional; summary of the method: as §3
786-0 = assay: Cytotoxicity against human 786-0 cells; format: functional; summary of the method: as §3
PC-3 = assay: Cytotoxicity against human PC3 cells; format: functional; summary of the method: as §3
DU-145 = assay: Cytotoxicity against human DU145 cells; format: functional; summary of the method: as §3
MCF7 = assay: Cytotoxicity against human MCF7 cells; format: functional; summary of the method: as §3
MDA-MB-231 [6] = assay: Cytotoxicity against human MDA-MB-231 cells; format: functional; summary of the method: as §3
K562 [7] = assay: as §2; format: functional; summary of the method: as §3; remark: listed apart in the source
UACC-62 = assay: Cytotoxicity against human UACC62 cells; format: functional
Summary of the method: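 NCI in vitro antitumor screening protocol; GI50 taken as the concentration giving 50% reduction in cell growth.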

K562 [8] = assay: Cell cycle arrest in human K562 cells assessed as accumulation at sub-G1 phase at 50 uM after 24 hrs by flow cytometry; format: functional
Summary of the method: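 K-562 human leukemia cells were grown in RPMI 1640 with 10% fetal calf serum, glutamine and penicillin/streptomycin at 37 °C in 5% CO₂. Cells were exposed to compound at 50 µM for 24 h, then pelleted and PBS-washed. They were fixed in ice-cold ethanol for 30 min, treated with 1 mg/mL RNase A at 37 °C for 30 min, and stained with propidium iodide and Triton X-100 for 30 min at room temperature in the dark. Per-phase and sub-G1 percentages came from flow cytometry gating.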

MDA-MB-231 [9] = assay: Cell cycle arrest in human MDA-MB-231 cells assessed as accumulation at sub-G1 phase at 3.6 uM after 24 hrs by flow cytometry; format: functional
MDA-MB-231 [10] = assay: Cell cycle arrest in human MDA-MB-231 cells assessed as accumulation of >4N cells at 3.6 uM after 24 hrs by flow cytometry; format: functional
MDA-MB-231 [11] = assay: Cell cycle arrest in human MDA-MB-231 cells assessed as accumulation of >4N cells at 27.0 uM after 24 hrs by flow cytometry; format: functional
MDA-MB-231 [12] = assay: Cell cycle arrest in human MDA-MB-231 cells assessed as accumulation of 2N cells at 9.0 uM after 72 hrs by flow cytometry; format: functional
MDA-MB-231 [13] = assay: Cell cycle arrest in human MDA-MB-231 cells assessed as accumulation of 2N cells at 3.6 uM after 72 hrs by flow cytometry; format: functional
MDA-MB-231 [14] = assay: Cell cycle arrest in human MDA-MB-231 cells assessed as accumulation at sub-G1 phase at 3.6 uM after 72 hrs by flow cytometry; format: functional
MDA-MB-231 [15] = assay: Cell cycle arrest in human MDA-MB-231 cells assessed as accumulation at sub-G1 phase at 27.0 uM after 72 hrs by flow cytometry; format: functional
MDA-MB-231 [16] = assay: Cell cycle arrest in human MDA-MB-231 cells assessed as accumulation at sub-G1 phase at 36.0 uM after 72 hrs by flow cytometry; format: functional
MDA-MB-231 [17] = assay: Cell cycle arrest in human MDA-MB-231 cells assessed as accumulation of 4N cells at 3.6 uM after 72 hrs by flow cytometry; format: functional
MDA-MB-231 [18] = assay: Cell cycle arrest in human MDA-MB-231 cells assessed as accumulation of 4N cells at 27.0 uM after 72 hrs by flow cytometry; format: functional
MDA-MB-231 [19] = assay: Cell cycle arrest in human MDA-MB-231 cells assessed as accumulation of >4N cells at 3.6 uM after 72 hrs by flow cytometry; format: functional
MDA-MB-231 [20] = assay: Cell cycle arrest in human MDA-MB-231 cells assessed as accumulation of >4N cells at 27.0 uM after 72 hrs by flow cytometry; format: functional
[21] = system: MDA-MB-231 (Homo sapiens); assay: Induction of apoptosis in human MDA-MB-231 cells assessed as induction of caspase 3 activation at 36 uM after 72 hrs by colorimetric assay relative to control
[22] = read-out: LC50 (the source's name)

Nc1ccccc1C#C/C=C\C#Cc1ccccc1C(F)(F)F
Activity (MDA-MB-231 [1]): Active
Activity (MDA-MB-231 [2]): Active
Activity (MDA-MB-231 [3]): Active
IC50 [4]: 9 µM
GI50 (K562 [5]): 1 µM
TGI (K562 [5]): 0.845 µM
CC50 (K562 [5]; [22]): 62.7 µM
GI50 (SR): 0.247 µM
TGI (SR): 0.691 µM
CC50 (SR; [22]): > 100 µM
GI50 (NCI-H23): 0.273 µM
TGI (NCI-H23): 1.89 µM
CC50 (NCI-H23; [22]): 47.8 µM
GI50 (NCI-H522): 0.597 µM
TGI (NCI-H522): 12.2 µM
CC50 (NCI-H522; [22]): 51.2 µM
GI50 (COLO 205): 1.17 µM
TGI (COLO 205): 13.8 µM
CC50 (COLO 205; [22]): > 100 µM
GI50 (KM12): 0.371 µM
TGI (KM12): 20.3 µM
CC50 (KM12; [22]): > 100 µM
GI50 (SW-620): 0.479 µM
TGI (SW-620): 19.7 µM
CC50 (SW-620; [22]): 69.2 µM
GI50 (SF-268): 0.65 µM
TGI (SF-268): 19.7 µM
CC50 (SF-268; [22]): 64.3 µM
GI50 (SF-295): 0.396 µM
TGI (SF-295): 2.6 µM
CC50 (SF-295; [22]): 26.8 µM
TGI (SK-MEL-28): 30.1 µM
CC50 (SK-MEL-28; [22]): 80.2 µM
GI50 (UACC-257): 0.536 µM
TGI (UACC-257): 23.7 µM
CC50 (UACC-257; [22]): 58.4 µM
GI50 (SK-OV-3): 0.888 µM
TGI (SK-OV-3): 24.7 µM
CC50 (SK-OV-3; [22]): 98.7 µM
GI50 (786-0): 0.7 µM
TGI (786-0): 17.7 µM
CC50 (786-0; [22]): 67 µM
GI50 (PC-3): 2.35 µM
TGI (PC-3): 24.9 µM
CC50 (PC-3; [22]): 94.2 µM
GI50 (DU-145): 3.08 µM
TGI (DU-145): 18.4 µM
CC50 (DU-145; [22]): 48.5 µM
GI50 (MCF7): 0.681 µM
TGI (MCF7): > 100 µM
CC50 (MCF7; [22]): > 100 µM
GI50 (MDA-MB-231 [6]): 0.4 µM
TGI (MDA-MB-231 [6]): 1.68 µM
CC50 (MDA-MB-231 [6]; [22]): 36.5 µM
GI50 (K562 [7]): 1 µM
TGI (UACC-62): 0.808 µM
GI50 (UACC-62; read-out: GI50): 0.261 µM
CC50 (UACC-62; [22]): 29 µM
GI50 (UACC-62; read-out: pGI50 (converted)): 0.251 µM
Activity (K562 [8]): 19.4%
Activity (MDA-MB-231 [9]): 23.6%
Activity (MDA-MB-231 [10]): 31.3%
Activity (MDA-MB-231 [11]): 35.3%
Activity (MDA-MB-231 [12]): 6.8%
Activity (MDA-MB-231 [13]): 23.3%
Activity (MDA-MB-231 [14]): 47.2%
Activity (MDA-MB-231 [15]): 65.4%
Activity (MDA-MB-231 [16]): 69.3%
Activity (MDA-MB-231 [17]): 19.2%
Activity (MDA-MB-231 [18]): 15%
Activity (MDA-MB-231 [19]): 10.3%
Activity (MDA-MB-231 [20]): 12.8%
fold change (FC) [21]: 3.4

— ChEMBL document CHEMBL1149910, “2-(6-aryl-3(Z)-hexen-1,5-diynyl)anilines as a new class of potent antitubulin agents” (J Med Chem, 2008)
